Among the data in ChEMBL document CHEMBL1142895, “Discovery of a new insecticide lead by optimizing a target-diverse scaffold: tetrazolinone derivatives” (2007) are inhibition and Activity values, retold here.

SMILES strings stand for the structures. Calls of active or inactive are those of the source. The calls are words filed in the database; no cut-off is given here.

Assay [1] has as its system Triticum aestivum. The experiment in a line: Inhibition of stem growth of Triticum aestivum at 100 mg/L. Type of assay: functional. The essentials:
(§1)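 Seeds of each species were grown in Petri dishes with 10 seeds per dish, at 28 °C, 70–80% RH, 16:8 h light:dark photoperiod and 3000 lx light for 5 days. Root and stem lengths were measured for the 10 seeds and averaged. Each test and its controls were run in three replicates, and the data were given probit analysis.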

The test system of assay [2] is Triticum aestivum. Kind of assay: Inhibition of root growth of Triticum aestivum at 100 mg/L. Type of assay: functional. Put shortly:
as §1

Assay [3] deals with Echinochloa crus-galli. Kind of assay: Inhibition of stem growth of Echinochloa crus-galli at 100 mg/L. Type of assay: functional. Put shortly: as §1
The test system of assay [4] is Echinochloa crus-galli. Kind of assay: Inhibition of root growth of Echinochloa crus-galli at 100 mg/L. The format is functional. The essentials:
as §1

Assay [5] deals with Sorghum bicolor. Kind of assay: Inhibition of stem growth of Sorghum bicolor at 100 mg/L. The format is functional. The essentials:
as §1

For assay [6], the system named is Sorghum bicolor. Kind of assay: Inhibition of root growth of Sorghum bicolor at 100 mg/L. Type of assay: functional. The essentials: as §1
Assay [7] has as its system Brassica rapa subsp. oleifera. Kind of assay: Inhibition of stem growth of Brassica campestris at 100 mg/L. Type of assay: functional. The essentials:
as §1

The test system of assay [8] is Brassica rapa subsp. oleifera. The experiment in a line: Inhibition of root growth of Brassica campestris at 100 mg/L. The format is functional. Put shortly: as §1
Assay [9] deals with Radish. Kind of assay: Inhibition of stem growth of Raphanus sativus at 100 mg/L. Type of assay: functional. The essentials:
as §1

The subject of assay [10] is Radish. The experiment in a line: Inhibition of root growth of Raphanus sativus at 100 mg/L. Type of assay: functional. Put shortly:
as §1

Assay [11] relates to Cucumis sativus. The experiment in a line: Inhibition of stem growth of Cucumis sativus at 100 mg/L. Type of assay: functional. The essentials: as §1
Assay [12] has as its system Cucumis sativus. Kind of assay: Inhibition of root growth of Cucumis sativus at 100 mg/L. The format is functional. Put shortly:
as §1

The test system of another assay is Aphis. Kind of assay: Insecticidal activity against Aphis medicagini at 250 mg/L. Type of assay: functional. Put shortly: (§2)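 Groups of 10 of each species were placed in glass Petri dishes and sprayed with test solution using a Potter sprayer. After air-drying, they were held under normal rearing conditions. Mortality at 72 h was taken from the number and size of live larvae relative to untreated controls.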

Assay [13] concerns Triticum aestivum. The experiment in a line: Herbicidal activity against Triticum aestivum at 450 g ai/ha in greenhouse in vivo test. The format is functional, organism-based.
The test system of assay [14] is Echinochloa crus-galli. Kind of assay: Herbicidal activity against Echinochloa crus-galli at 450 g ai/ha in greenhouse in vivo test. Type of assay: functional, organism-based.
The test system of assay [15] is Sorghum bicolor. Kind of assay: Herbicidal activity against Sorghum bicolor at 450 g ai/ha in greenhouse in vivo test. The format is functional, organism-based.
The test system of assay [16] is Brassica rapa subsp. oleifera. Kind of assay: Herbicidal activity against Brassica campestris at 450 g ai/ha in greenhouse in vivo test. Type of assay: functional, organism-based.
For assay [17], the system named is Radish. The experiment in a line: Herbicidal activity against Raphanus sativus at 450 g ai/ha in greenhouse in vivo test. Type of assay: functional, organism-based.
In assay [18] the test system is Cucumis sativus. The experiment in a line: Herbicidal activity against Cucumis sativus at 450 g ai/ha in greenhouse in vivo test. The format is functional, organism-based.
The test system of another assay is Tetranychus cinnabarinus. The experiment in a line: Insecticidal activity against Tetranychus cinnabarinus at 250 mg/L. Type of assay: functional. Put shortly:
as §2

For `C=CCSc1nnc(Cn2nnn(-c3ccc(Cl)cc3)c2=O)o1`, the inhibition at 100 µg/mL with Triticum aestivum [1], in the assay with Triticum aestivum [2], with Echinochloa crus-galli [3], in the assay on Echinochloa crus-galli [4], in the assay with Sorghum bicolor [5] and in the assay on Sorghum bicolor [6] was 0% each time. Moreover, the inhibition at 100 µg/mL in assay [7] was determined as 70%; in [8] it was 80%; with Radish [9] it was 60%; with Radish [10], 60%; in the assay with Cucumis sativus [11], 50%; in the assay with Cucumis sativus [12], 60%. In addition, the Activity in the assay on Aphis is 5%; in the assay with Tetranychus cinnabarinus it was 96.8%. Also, the outcome (in the assay on Triticum aestivum [13]; in the assay on Echinochloa crus-galli [14]; in the assay on Sorghum bicolor [15]; in assay [16]; in the assay on Radish [17]; in the assay with Cucumis sativus [18]) was inactive.

Regarding `O=c1n(Cc2nnc(SCc3cccc(Cl)c3)s2)nnn1-c1ccc(Cl)cc1`, the inhibition at 100 µg/mL in the assay on Triticum aestivum [1] is 70%; with Triticum aestivum [2], 60%; in the assay with Echinochloa crus-galli [3] it was 0%; in the assay on Echinochloa crus-galli [4], 0%; with Sorghum bicolor [5] it was 50%; with Sorghum bicolor [6], 40%. In addition, the inhibition at 100 µg/mL in assay [7] was found to be 0%; in assay [8], 0%; in the assay with Radish [9], 30%; in the assay with Radish [10], 50%; in the assay with Cucumis sativus [11], 40%; with Cucumis sativus [12] it was 0%. For the same molecule, the Activity in the assay on Aphis is 2.9%; in the assay with Tetranychus cinnabarinus it was 5.7%. Moreover, the result (in the assay with Triticum aestivum [13]; with Echinochloa crus-galli [14]; with Sorghum bicolor [15]; in assay [16]; in the assay on Radish [17]; in the assay with Cucumis sativus [18]) was inactive.

Consider `CCOC(=O)C(C)Sc1nnc(Cn2nnn(-c3ccc(Cl)cc3)c2=O)s1` (stereo not given), for which the inhibition at 100 µg/mL in the assay on Triticum aestivum [1] was found to be 50%; in the assay on Triticum aestivum [2], 70%; in the assay on Echinochloa crus-galli [3], 40%; in the assay on Echinochloa crus-galli [4], 50%; with Sorghum bicolor [5] it was 70%; with Sorghum bicolor [6], 80%. Moreover, the inhibition at 100 µg/mL came out at 80% in assay [7]; 85% in assay [8]; 50% in the assay with Radish [9]; 80% in the assay with Radish [10]; 60% with Cucumis sativus [11]; 60% in the assay with Cucumis sativus [12]. Besides, the Activity in the assay on Aphis and with Tetranychus cinnabarinus was 0% each time. The outcome (with Triticum aestivum [13]; with Echinochloa crus-galli [14]; in the assay with Sorghum bicolor [15]; in [16]; in the assay with Radish [17]; with Cucumis sativus [18]) was inactive.

As for `CCCCCCCCSc1nnc(Cn2nnn(-c3ccc(Cl)cc3)c2=O)s1`, the inhibition at 100 µg/mL with Triticum aestivum [1] was found to be 0%; in the assay with Triticum aestivum [2] it was 30%; with Echinochloa crus-galli [3], 0%; in the assay on Echinochloa crus-galli [4], 40%; with Sorghum bicolor [5] it was 0%; in the assay on Sorghum bicolor [6], 50%. Also, the inhibition at 100 µg/mL in assay [7] amounted to 0%; in assay [8], 40%; in the assay with Radish [9], 0%; in the assay with Radish [10], 40%; with Cucumis sativus [11], 0%; in the assay with Cucumis sativus [12], 30%. Also, the results for the Activity in the assay on Aphis and in the assay with Tetranychus cinnabarinus were 0% and 2.9%, respectively. The result (with Triticum aestivum [13]; in the assay on Echinochloa crus-galli [14]; in the assay with Sorghum bicolor [15]; in assay [16]; in the assay with Radish [17]; in the assay on Cucumis sativus [18]) was inactive.

For `COc1cc(-n2nnn(C)c2=O)c(Cl)cc1Cl`, the inhibition at 100 µg/mL in the assay with Triticum aestivum [1] turned out to be 50%; in the assay with Triticum aestivum [2] it was 70%; in the assay with Echinochloa crus-galli [3], 30%; in the assay on Echinochloa crus-galli [4] it was 30%; in the assay on Sorghum bicolor [5] it was 30%; in the assay on Sorghum bicolor [6], 70%. Moreover, the inhibition at 100 µg/mL in [7] amounted to 0%; in assay [8], 0%; in the assay on Radish [9], 0%; in the assay with Radish [10] it was 0%; in the assay with Cucumis sativus [11] it was 60%; in the assay on Cucumis sativus [12], 60%. Also, the results for the Activity with Aphis and with Tetranychus cinnabarinus were 0% and 100%, respectively. Besides, the result (in the assay on Triticum aestivum [13]; in the assay with Echinochloa crus-galli [14]; with Sorghum bicolor [15]; in assay [16]; in the assay with Radish [17]; in the assay with Cucumis sativus [18]) was inactive.

As for `CCOC(=O)CSc1nnc(Cn2nnn(-c3ccc(Cl)cc3)c2=O)o1`, the inhibition at 100 µg/mL in the assay with Triticum aestivum [1], with Triticum aestivum [2], in the assay with Echinochloa crus-galli [3], in the assay on Echinochloa crus-galli [4], with Sorghum bicolor [5] and in the assay on Sorghum bicolor [6] was 0% in each case. Besides, the inhibition at 100 µg/mL in assay [7] worked out at 60%; in assay [8] it was 50%; with Radish [9] it was 0%; in the assay on Radish [10], 50%; with Cucumis sativus [11], 0%; in the assay with Cucumis sativus [12], 0%. Besides, the figures for the Activity with Aphis and in the assay with Tetranychus cinnabarinus were 0% and 2.9%, respectively. Besides, the outcome (in the assay with Triticum aestivum [13]; in the assay on Echinochloa crus-galli [14]; in the assay with Sorghum bicolor [15]; in assay [16]; in the assay on Radish [17]; in the assay with Cucumis sativus [18]) was inactive.

Regarding `Cc1cccc(Cn2nnn(-c3ccc(Cl)cc3)c2=O)c1`, the inhibition at 100 µg/mL in the assay with Triticum aestivum [1], in the assay with Triticum aestivum [2], in the assay with Echinochloa crus-galli [3], in the assay on Echinochloa crus-galli [4], in the assay on Sorghum bicolor [5] and in the assay on Sorghum bicolor [6] was 0% throughout. The inhibition at 100 µg/mL came out at 90% in [7]; 80% in assay [8]; 70% with Radish [9]; 80% with Radish [10]; 0% in the assay with Cucumis sativus [11]; 0% with Cucumis sativus [12]. Moreover, the Activity with Aphis worked out at 8.3%; with Tetranychus cinnabarinus, 4.3%. In addition, the result (with Triticum aestivum [13]; in the assay with Echinochloa crus-galli [14]; with Sorghum bicolor [15]; in assay [16]; in the assay on Radish [17]; in the assay on Cucumis sativus [18]) was inactive.

For the molecule `C=CCn1nnn(-c2ccc(Cl)cc2)c1=O`, the inhibition at 100 µg/mL in the assay with Triticum aestivum [1] is 80%; in the assay with Triticum aestivum [2], 80%; in the assay with Echinochloa crus-galli [3] it was 50%; in the assay with Echinochloa crus-galli [4], 0%; with Sorghum bicolor [5], 60%; in the assay on Sorghum bicolor [6], 60%. In addition, the inhibition at 100 µg/mL in assay [7] is 50%; in assay [8] it was 50%; in the assay on Radish [9] it was 80%; in the assay with Radish [10] it was 80%; with Cucumis sativus [11] it was 30%; with Cucumis sativus [12], 40%. The Activity stood at 3.3% in the assay with Aphis and 4.3% in the assay with Tetranychus cinnabarinus. In addition, the result (in the assay with Triticum aestivum [13]; in the assay on Echinochloa crus-galli [14]; in the assay on Sorghum bicolor [15]; in [16]; in the assay with Radish [17]; with Cucumis sativus [18]) was inactive.

For `O=c1n(Cc2cccc(F)c2)nnn1-c1ccc(Cl)cc1`, the inhibition at 100 µg/mL in the assay with Triticum aestivum [1] is 40%; with Triticum aestivum [2], 40%; with Echinochloa crus-galli [3], 0%; in the assay with Echinochloa crus-galli [4], 70%; with Sorghum bicolor [5], 0%; with Sorghum bicolor [6], 0%. Moreover, the inhibition at 100 µg/mL in assay [7] amounted to 0%; in assay [8], 0%; in the assay on Radish [9] it was 0%; in the assay on Radish [10] it was 0%; in the assay on Cucumis sativus [11], 30%; with Cucumis sativus [12], 50%. The Activity in the assay with Aphis came to 0%; in the assay on Tetranychus cinnabarinus, 5.7%. Further, the result (in the assay on Triticum aestivum [13]; in the assay with Echinochloa crus-galli [14]; in the assay on Sorghum bicolor [15]; in assay [16]; in the assay on Radish [17]; with Cucumis sativus [18]) was inactive.
